Data reported in ChEMBL document CHEMBL2151006 (Eur J Med Chem, 2012).

What was measured:
Cannabinoid receptor 1 [1] = target: T1, Cannabinoid receptor 1 (Homo sapiens, UniProt P21554); experiment: biochemical; type: cell-based, HEK293
Homo sapiens = species on record: Homo sapiens; experiment: Selectivity index, ratio of Ki for human recombinant CB1 receptor to Ki for human recombinant CB2 receptor
Cannabinoid receptor 2 [2] = target: T2, Cannabinoid receptor 2 (Homo sapiens, UniProt P34972); experiment: Displacement of [3H]CP55940 from human recombinant CB2 receptor transfected in HEK cell membranes; parameters: species or system HEK293
T2 sequence (P34972 whole entry): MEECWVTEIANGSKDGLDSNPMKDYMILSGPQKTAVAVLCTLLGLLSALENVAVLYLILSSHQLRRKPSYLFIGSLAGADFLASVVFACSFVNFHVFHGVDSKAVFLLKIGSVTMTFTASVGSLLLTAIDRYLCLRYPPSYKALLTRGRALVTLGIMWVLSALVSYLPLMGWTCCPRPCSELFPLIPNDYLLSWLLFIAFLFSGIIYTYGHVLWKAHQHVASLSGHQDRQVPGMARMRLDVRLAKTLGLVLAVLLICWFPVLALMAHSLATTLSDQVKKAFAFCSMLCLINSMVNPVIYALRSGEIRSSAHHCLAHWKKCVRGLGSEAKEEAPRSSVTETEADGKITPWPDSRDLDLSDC

Cannabinoid receptor 2 [3] = target: T2, Cannabinoid receptor 2; experiment: Agonist activity at human CB2 receptor transfected in CHO cell membranes by [35S]GTPgammaS binding assay; type: functional
CYP3A4 = CYP3A4 (Homo sapiens, UniProt P08684); experiment: Metabolic stability assessed as human recombinant CYP3A4-mediated drug metabolism by measuring compound remaining after 1 hr; type: ADME; details: read-out: Drug metabolism
Chain of CYP3A4 (P08684 whole entry): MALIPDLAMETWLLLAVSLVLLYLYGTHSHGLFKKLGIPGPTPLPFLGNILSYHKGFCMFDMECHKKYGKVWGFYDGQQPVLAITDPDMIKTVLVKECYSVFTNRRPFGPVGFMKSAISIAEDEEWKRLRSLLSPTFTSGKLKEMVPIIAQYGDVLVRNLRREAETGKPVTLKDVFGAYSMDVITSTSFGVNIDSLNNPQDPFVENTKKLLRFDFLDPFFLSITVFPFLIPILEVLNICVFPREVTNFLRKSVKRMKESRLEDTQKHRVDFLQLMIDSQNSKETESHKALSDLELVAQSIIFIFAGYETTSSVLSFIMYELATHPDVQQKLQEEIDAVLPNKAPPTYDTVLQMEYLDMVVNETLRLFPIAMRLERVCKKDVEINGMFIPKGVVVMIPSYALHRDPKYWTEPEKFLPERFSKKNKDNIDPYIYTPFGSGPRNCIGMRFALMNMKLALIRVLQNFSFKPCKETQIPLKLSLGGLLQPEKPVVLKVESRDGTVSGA
Outline: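 Recombinant hCYP3A4 at 20 pmol/mL in 100 mM phosphate pH 7.4 with 1 mM EDTA, […]. Incubation was 1 h at 37 °C with or without NADPH regenerating system, then stopped with cold acetonitrile. Percent remaining is the MS peak area with NADPH over that without, ×100.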

[4] = Metabolic stability in rat plasma assessed as compound remaining measured at 3 hrs; type: ADME, cell-free; details: read-out: Stability
Outline: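 Fresh rat plasma was spiked with compound and incubated at 37 °C with gentle agitation, in duplicate. Samples were taken at 0, 30 min and 3 h and proteins precipitated with acetonitrile. LC-ESI+-MS/MS in MRM mode; percent remaining is peak area relative to time 0.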

[5] = Intrinsic clearance in human liver microsomes; type: ADME, Microsome; details: read-out: CLH
[6] = Intrinsic clearance in rat liver microsomes; type: ADME, Microsome; details: read-out: CLH
MDR1 [7] = experiment: Apparent permeability across apical to basolateral side in human MDR1 transfected MDCK2 cells at 10 uM after 2 hrs; type: ADME, cell-based, Canis lupus familiaris, MDCK-II; details: dog, MDCK-MDR1
MDR1 [8] = experiment: Efflux ratio of permeability from basolateral to apical side over apical to basolateral side in human MDR1 transfected MDCK2 cells at 10 uM after 2 hrs; type: ADME, cell-based, Canis lupus familiaris, MDCK-II; details: dog, MDCK-MDR1
Cannabinoid receptor 2 [9] = target: T2, Cannabinoid receptor 2; details: CHO, 0.001 to 10 uM
Cannabinoid receptor 1 [10] = target: T1, Cannabinoid receptor 1; experiment: Agonist activity at human CB1 receptor transfected in CHO cell membranes by [35S]GTPgammaS binding assay; type: functional
Cannabinoid receptor 1 [11] = target: T1, Cannabinoid receptor 1; experiment: Agonist activity at human CB1 receptor transfected in CHO cell membranes at 0.001 to 30 uM by [35S]GTPgammaS binding assay relative to CP55940; type: functional

T1 sequence (P21554 whole entry): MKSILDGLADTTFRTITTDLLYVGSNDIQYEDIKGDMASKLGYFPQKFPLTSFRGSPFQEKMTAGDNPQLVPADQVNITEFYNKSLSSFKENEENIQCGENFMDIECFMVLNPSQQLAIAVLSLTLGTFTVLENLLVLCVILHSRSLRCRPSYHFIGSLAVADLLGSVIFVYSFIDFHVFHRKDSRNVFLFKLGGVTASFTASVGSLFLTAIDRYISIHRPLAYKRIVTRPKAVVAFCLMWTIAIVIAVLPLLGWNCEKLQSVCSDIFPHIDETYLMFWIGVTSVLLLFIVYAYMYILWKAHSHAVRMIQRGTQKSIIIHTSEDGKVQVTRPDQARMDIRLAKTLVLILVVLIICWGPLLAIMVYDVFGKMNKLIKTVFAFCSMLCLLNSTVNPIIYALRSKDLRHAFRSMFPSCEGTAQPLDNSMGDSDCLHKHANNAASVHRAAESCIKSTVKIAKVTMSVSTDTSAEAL

Structure (SMILES)	Ki (Cannabinoid receptor 1 [1]) [nM]	Ratio Ki (Homo sapiens)	Ki (Cannabinoid receptor 2 [2]) [nM]	other results
CC1(C)C2CC[C@](C)(C2)[C@@H]1NC(=O)c1cn(CCCCSc2ccccc2)c2cc(Sc3ccccc3)ccc2c1=O	> 10000	> 1540	6.5	–
CCCCCn1cc(C(=O)NC2CN3CCC2CC3)c(=O)c2ccc(Sc3ccccc3)cc21 (centres undefined)	151	1.7	89.1	–
CC1(C)C2CC[C@](C)(C2)[C@@H]1NC(=O)c1cn(CCCCO)c2cc(F)ccc2c1=O	398	26	15.2	–
Cc1cccc(Cn2cc(C(=O)N[C@@H]3C(C)(C)C4CC[C@]3(C)C4)c(=O)c3ccc(Sc4ccccc4)cc32)c1	669	5	139	–
CCCCCn1cc(C(=O)N[C@@H]2C(C)(C)C3CC[C@]2(C)C3)c(=O)c2ccc(F)cc21	4	17	0.3	–
CCn1cc(C(=O)N[C@@H]2C(C)(C)C3CC[C@]2(C)C3)c(=O)c2ccc(F)cc21	960	131	7.3	EC50 (Cannabinoid receptor 2 [3]): 17.2 nM; remaining at 1 h (CYP3A4): 1%; remaining at 3 h [4]: 92%; microsomal CLint [5]: > 700 µL/min/mg; microsomal CLint [6]: > 700 µL/min/mg; Papp A→B at 2 h, 10 µM (MDR1 [7]): 0.17 ×10⁻⁶ cm/s; efflux ratio at 2 h, 10 µM (MDR1 [8]): 1; Emax (Cannabinoid receptor 2 [9]): 45%
CCCCCn1cc(C(=O)N[C@@H]2C(C)(C)C3CC[C@]2(C)C3)c(=O)c2ccc(Sc3ccccc3)cc21	2.45	27.2	0.09	–
CCCn1cc(C(=O)N[C@@H]2C(C)(C)C3CC[C@]2(C)C3)c(=O)c2ccc(F)cc21	193	57	2.9	–
CN(C)CCn1cc(C(=O)N[C@@H]2C(C)(C)C3CC[C@]2(C)C3)c(=O)c2ccc(Sc3ccccc3)cc21	28.8	23	1.3	–
COCCn1cc(C(=O)N[C@@H]2C(C)(C)C3CC[C@]2(C)C3)c(=O)c2ccc(Sc3ccccc3)cc21	23.8	22	1.1	–
CC1(C)C2CC[C@](C)(C2)[C@@H]1NC(=O)c1cn(CCCCO)c2cc(Sc3ccccc3)ccc2c1=O	38.6	15	2.5	–
CCCCCn1cc(C(=O)N2CCC[C@H]2C(N)=O)c(=O)c2ccc(Sc3ccccc3)cc21	1490	6.5	230	–
CCCCCn1cc(C(=O)NC23CC4CC(CC(C4)C2)C3)c(=O)c2ccc(F)cc21	–	38	–	–
CCn1cc(C(=O)N[C@@H]2C(C)(C)C3CC[C@]2(C)C3)c(=O)c2ccc(Sc3ccccc3)cc21	181	42	4.4	–
CCCCCn1cc(C(=O)NN2CCCCC2)c(=O)c2ccc(Sc3ccccc3)cc21	28.9	2.2	13.3	–
COCCn1cc(C(=O)N[C@@H]2C(C)(C)C3CC[C@]2(C)C3)c(=O)c2ccc(F)cc21	297	54	5.5	–
CCCCn1cc(C(=O)N[C@@H]2C(C)(C)C3CC[C@]2(C)C3)c(=O)c2ccc(Sc3ccccc3)cc21	4.7	31	0.1	–
CN(C)CCn1cc(C(=O)N[C@@H]2C(C)(C)C3CC[C@]2(C)C3)c(=O)c2ccc(F)cc21	–	–	7.9	–
CC1(C)C2CC[C@](C)(C2)[C@@H]1NC(=O)c1cnc2cc(F)ccc2c1O	> 10000	–	957	–

Structure (SMILES)	Ki (Cannabinoid receptor 1 [1]) [nM]	Ratio Ki (Homo sapiens)	Ki (Cannabinoid receptor 2 [2]) [nM]	other results
C=Cn1cc(C(=O)N[C@@H]2C(C)(C)C3CC[C@]2(C)C3)c(=O)c2ccc(F)cc21	3570	235	15.2	–
Cn1cc(C(=O)N[C@@H]2C(C)(C)C3CC[C@]2(C)C3)c(=O)c2ccc(F)cc21	> 10000	> 106	93.9	–
CCCCCn1cc(C(=O)NOCc2ccccc2)c(=O)c2ccc(Sc3ccccc3)cc21	12.9	0.7	19.3	–
CCCCCn1cc(C(=O)NOC)c(=O)c2ccc(Sc3ccccc3)cc21	490	1.4	340	–
CC1(C)C2CC[C@](C)(C2)[C@@H]1NC(=O)c1c[nH]c2cc(F)ccc2c1=O	–	> 10	–	–
CCCCCn1cc(C(=O)NC(CC)CO)c(=O)c2ccc(Sc3ccccc3)cc21 (centres undefined)	58.2	2.9	19.9	–
Cn1cc(C(=O)N[C@@H]2C(C)(C)C3CC[C@]2(C)C3)c(=O)c2ccc(Sc3ccccc3)cc21	1870	117	16	–
CCCCCn1cc(C(=O)NCCN2CCOCC2)c(=O)c2ccc(Sc3ccccc3)cc21	63.2	0.5	119	–
CCCCCn1cc(C(=O)NCc2ccc(Cl)c(Cl)c2)c(=O)c2ccc(Sc3ccccc3)cc21	420	< 0.04	> 10000	EC50 (Cannabinoid receptor 1 [10]): 791 nM; Emax (Cannabinoid receptor 1 [11]): 55.8%; remaining at 1 h (CYP3A4): 25%; remaining at 3 h [4]: 100%; microsomal CLint [5]: > 700 µL/min/mg; microsomal CLint [6]: > 700 µL/min/mg; Papp A→B at 2 h, 10 µM (MDR1 [7]): 0.14 ×10⁻⁶ cm/s; efflux ratio at 2 h, 10 µM (MDR1 [8]): 0.4
CCCCCn1cc(C(=O)NCc2ccc(Cl)c(Cl)c2)c(=O)c2ccc(-c3ccccc3)cc21	390	< 0.04	> 10000	–
CCCCCn1cc(C(=O)NN(C)C)c(=O)c2ccc(Sc3ccccc3)cc21	86.6	1.1	77.5	–
CCCCn1cc(C(=O)N[C@@H]2C(C)(C)C3CC[C@]2(C)C3)c(=O)c2ccc(F)cc21	14.4	17	0.8	–
CCCCCn1cc(C(=O)NC(C)C)c(=O)c2ccc(Sc3ccccc3)cc21	20.9	1.4	14.8	–
O=C(NN1CCCCC1)c1cn(-c2ccc(Cl)cc2)c2cc(F)ccc2c1=O	> 10000	–	> 10000	–
Cc1cccc(Cn2cc(C(=O)N[C@@H]3C(C)(C)C4CC[C@]3(C)C4)c(=O)c3ccc(F)cc32)c1	> 10000	> 317	31.5	–
CCCCCn1cc(C(=O)NC23CC4CC(CC(C4)C2)C3)c(=O)c2ccc(Sc3ccccc3)cc21	–	3.3	–	–
O=C(NN1CCCCC1)c1cn(-c2ccc(F)cc2)c2cc(Sc3ccccc3)ccc2c1=O	> 10000	–	> 10000	–
CCCCCn1cc(C(=O)NCc2ccc(Cl)c(Cl)c2)c(=O)c2ccc(Br)cc21	660	5	130	–
CCCn1cc(C(=O)N[C@@H]2C(C)(C)C3CC[C@]2(C)C3)c(=O)c2ccc(Sc3ccccc3)cc21	11	31	0.4	–
